Reference: ChEMBL document CHEMBL4364289, “The structure-activity profile of mercaptobenzamides' anti-HIV activity suggests that thermodynamics of metabolism is more important than binding affinity to the target” (Eur J Med Chem, 2019)

Tests used:
[1] = tested on: Human immunodeficiency virus 1; assay: Antiviral activity against HIV1 RF infected in human CEM-SS cells assessed as inhibition of viral replication incubated for 6 days by XTT assay; assay type: functional, organism-based
Outline: (§1)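 CEM-SS cells (2.5 × 10³/well) in RPMI with 10% FBS, 2 mM L-glutamine, penicillin/streptomycin; six serial compound concentrations added with HIV-1 RF titered to give 85–95% cell killing at day 6. AZT run in parallel as positive control. Incubated 6 days at 37 °C, 5% CO2; viability by XTT (OD 450/650 nm). EC50 from percent CPE reduction; SI = TC50/EC50.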

[2] = (§2) Cytotoxicity against human CEM-SS cells assessed as reduction in cell viability incubated for 6 days by […]; assay type: cell-based; conditions: CEM-SS cells, read-out: TC50
Outline: (§3)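 Uninfected CEM-SS cells (2.5 × 10³/well) in RPMI with 10% FBS, 2 mM L-glutamine, penicillin/streptomycin, exposed to six serial compound concentrations for 6 days at 37 °C, 5% CO2. Viability read by XTT staining (OD 450/650 nm); TC50 derived from percent viability of uninfected drug-control wells.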

[3] = Selectivity index, ratio of TC50 for human CEM-SS cells to EC50 for HIV1 RF infected in human CEM-SS cells; assay type: toxicity, cell-based; conditions: for selectivity ratio: CEM-SS cells, read-out: Selectivity Index; outline: as §1
[4] = Dissociation constant, pKa of compound; assay type: physicochemical
[5] = Drug metabolism of compound in phosphate buffer incubated for 12 hrs in presence of acetyl-1,2,13C2 CoA by 13C-NMR spectrometric method
Outline: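 Thiol and acetyl-1,2-13C2 CoA at 10:1 stoichiometric ratio incubated in degassed (helium-sparged) 0.1 M phosphate buffer pH 7.0 (4:1 H2O/D2O) with 2% DMF, 37 °C, 12 h in a sealed NMR tube. Equilibrium confirmed by 13C NMR monitoring; equilibrium constant for thiol–thioester exchange determined from spectra.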

[6] = Prodrug activation in human PBMC cells assessed as 2-(3-amino 3-oxopropylcarbamoyl)benzenethiolate formation; assay type: cell-based
CEM-SS = assay: as §2; assay type: cell-based; conditions: cem-ss, 144 h, read-out: TC50 (the source's name); outline: as §3
[7] = Drug metabolism of compound in glutathione assessed as 2-(3-amino 3-oxopropylcarbamoyl)benzenethiolate formation
[8] = Drug metabolism of compound in nucleophilic proteinogenic cysteines assessed as 2-(3-amino 3-oxopropylcarbamoyl)benzenethiolate formation
[9] = Human immunodeficiency virus 1, RF, CEM-SS, 144 h

SMILES | EC50 [1, 9] [µM] | CC50 at 144 h [2] [µM] | selectivity ratio [3] | other results
CCCC(=O)OCSc1ccccc1C(=O)NCCCCC(N)=O | 3.7 | 51.7 | 14 | 
CCCC(=O)OCSc1ccccc1C(=O)NCC(=O)OC | > 100 | 27.3 |  | 
CCCC(=O)OCSc1ccccc1CC(=O)NCC(N)=O | > 100 | > 100 |  | 
CCCC(=O)OCSc1ccccc1C(=O)N[C@H]1CCC[C@@H]1C(N)=O (racemic) |  | 31.2 |  | EC50 [1]: 0.9 µM; Selectivity Index [3]: 34.7
CCCC(=O)OCSc1ccccc1C(=O)N[C@@H]1CCC[C@@H]1C(N)=O | 1.8 | 90 | 50 | 
CCCC(=O)OCSc1ccccc1C(=O)NC | > 100 | 5.7 |  | 
CCCC(=O)OCSc1ccccc1C(=O)NCC(=O)NCc1ccccc1 | 4.8 | 29.3 | 6.1 | 
CCCC(=O)OCSc1ccccc1C(=O)N[C@@H]1CCC[C@H]1C(N)=O | 1.7 | 43.7 | 25.7 | 
CCCC(=O)OCSc1ccccc1C(=O)NCCCCCCC(N)=O | 1 | 10.4 | 10.4 | 
CCCC(=O)OCSc1ccccc1C(=O)Nc1ccccc1C(N)=O | 5.1 | 50.1 | 9.82 | 
CCCC(=O)OCSc1ccccc1C(=O)N1CCC[C@H]1C(N)=O | > 100 | > 100 |  | 
CCCC(=O)OCSc1ccccc1C(=O)NCC(=O)NC(C)(C)C | 9.1 | 46.8 | 5.14 | 
CCCC(=O)OCSc1ccc(OC)cc1C(=O)NCCC(N)=O | 1.5 | > 100 |  | 
CCCC(=O)OCSc1ccccc1C(=O)NCC(N)=O | 2.9 | > 100 |  | 
CCCC(=O)OCSc1ccccc1C(=O)NCCCCCNC(C)=O | 3.9 | 9.2 | 2.36 | 
CCCC(=O)OCSc1ccccc1C(=O)N(C)CC(=O)N(C)C | > 100 | 57.3 |  | 
NC(=O)CCNC(=O)c1ccccc1S |  |  |  | pKa [4]: 5.83; Ke [5]: 0.0023
CCCC(=O)OCSc1ccccc1C(=O)NCCC(N)=O | 2.4 | > 100 |  | Drug metabolism [6]: Metabolite_Detected
CCCC(=O)OCSc1ccccc1C(=O)NCCNC(C)=O | 2.6 | 91.9 | 35.3 | 
CCCC(=O)OCSc1ccccc1C(=O)NCC(=O)NCCN(C)C | 6.6 | 76.9 | 11.6 | 
CCCC(=O)OCSc1ccccc1C(=O)NC1(C(N)=O)CCCC1 | < 8.2 | > 100 |  | 
CCCC(=O)OCSc1ccccc1C(=O)N[C@H]1CCC[C@H]1C(N)=O |  |  |  | EC50 [1]: 3 µM; CC50 (CEM-SS): 84.8 µM; Selectivity Index [3]: 28.3
CCCC(=O)OCSc1ccccc1C(=O)NCCCCNC(C)=O | 0.57 | 17.4 | 30.5 | 
CCCC(=O)OCSc1ccccc1C(N)=O | > 100 | 12.4 |  | 
CC(=O)Sc1ccccc1C(=O)NCCC(N)=O |  |  |  | Ka [7]: 84 M⁻¹ s⁻¹; Ka [8]: 84 M⁻¹ s⁻¹

SMILES | EC50 [1, 9] [µM] | CC50 at 144 h [2] [µM] | selectivity ratio [3] | other results
CCCC(=O)OCSc1ccccc1C(=O)NCC(=O)NCC(N)=O | 27.5 | > 100 | > 3.64 | 
CCCC(=O)OCSc1ccccc1C(=O)OCC(N)=O | > 100 | 82.1 |  | 
CCCC(=O)OCSc1ccccc1C(=O)NCCCNC(C)=O | 1.1 | 21.1 | 19.2 | 
CCCC(=O)OCSc1ccc(OC(F)(F)F)cc1C(=O)NC(C)(C)C(N)=O |  | < 56.1 |  | 
CCCC(=O)OC[Se]c1ccccc1C(=O)NCCC(N)=O | 8.6 | 10.5 | 1.22 | 
CCCCCNC(=O)CNC(=O)c1ccccc1SCOC(=O)CCC | 10.3 | 24.8 | 2.41 | 
CCCC(=O)OCSc1ccccc1C(=O)NCCCCCCNC(C)=O | 1.5 | 8 | 5.33 | 
CCCC(=O)OCSc1ccccc1C(=O)NCCCC(N)=O | 1.2 | 56.6 | 47.2 | 
CCCC(=O)OCSc1ccccc1C(=O)N[C@H]1CCC[C@@H]1C(N)=O |  |  |  | EC50 [1]: 2.9 µM; CC50 (CEM-SS): 43.3 µM; Selectivity Index [3]: 15
CCCC(=O)OCSc1ccccc1C(=O)Nc1ccc(C(N)=O)cc1 | 1.6 | 39 | 24.4 | 
CCCC(=O)OCSc1c(C)cccc1C(=O)NCCC(N)=O | > 100 |  |  | 
CCCC(=O)OCSc1ccccc1C(=O)NCC(=O)NC(C)C | 5 | 92 | 18.4 | 
CCCC(=O)OCSc1ccccc1C(=O)NCC(=O)NCC(=O)OC | 4.9 | > 100 | > 20.4 | 
CCCC(=O)OC[Se]c1ccccc1C(=O)NCC(N)=O | > 100 | 6.8 |  | 
CCCC(=O)OCSc1ccccc1C(=O)N(C)CC(=O)NC | > 100 | 62.5 |  | 
CCCC(=O)OCSc1ccccc1C(=O)NCC(=O)N(C)C | 4.7 | 38.3 | 8.15 | 
CCCC(=O)OCSc1ccccc1C(=O)N[C@H]1CCC[C@H]1C(N)=O (racemic) | 5.32 | 89.9 | 16.9 | 
CCCC(=O)OCSc1ccccc1C(=O)Nc1cccc(C(N)=O)c1 | 1.2 | 17.5 | 14.6 | 
CCCC(=O)OCSc1ccccc1C(=O)NCC(=O)NC | 1.4 | > 100 | > 71.4 | 
CCCC(=O)OCSc1ccccc1C(=O)NCCCCCC(N)=O | 3.1 | 16.3 | 5.26 | 
C#CCNC(=O)CNC(=O)c1ccccc1SCOC(=O)CCC | 4.7 | 95.4 | 20.3 | 
CCCC(=O)OCSc1c(F)cccc1C(=O)NCCC(N)=O | > 100 |  |  | 
NC(=O)CCNC(=O)c1cccc(S)c1 | > 100 | > 100 |  | 
CCCC(=O)OCSc1ccccc1C(=O)N(C)CC(N)=O | > 100 | 55.3 |  | 
